Reference: ChEMBL document CHEMBL4411297, “Discovery, synthesis and anti-atherosclerotic activities of a novel selective sphingomyelin synthase 2 inhibitor” (Eur J Med Chem, 2019)

How the values were obtained:
[1] = molecular target: T1, Phosphatidylcholine:ceramide cholinephosphotransferase 2 (Mus musculus) (UniProt Q9D4B1); assay: Inhibition of SMS2 in C57BL/6J mouse bone marrow derived macrophages after 17 hrs
T1 sequence (whole entry): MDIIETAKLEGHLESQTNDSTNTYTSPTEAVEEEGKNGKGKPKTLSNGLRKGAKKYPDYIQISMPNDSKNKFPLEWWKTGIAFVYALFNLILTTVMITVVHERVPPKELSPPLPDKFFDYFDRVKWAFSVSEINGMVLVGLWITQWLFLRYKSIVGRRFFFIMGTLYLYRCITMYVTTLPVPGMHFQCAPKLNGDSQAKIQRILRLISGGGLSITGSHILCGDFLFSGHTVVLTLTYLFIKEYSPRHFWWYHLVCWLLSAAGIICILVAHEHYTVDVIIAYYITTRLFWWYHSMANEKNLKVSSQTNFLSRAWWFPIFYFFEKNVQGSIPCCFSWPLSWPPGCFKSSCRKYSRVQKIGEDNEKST

[2] = test system: Mus musculus; assay: Anti-atherosclerotic activity in apoE knockout mouse fed with western-type diet assessed as reduction in macrophage content at 12.5 mg/kg/day, ig for 7 weeks by immunostaining assay relative to control; type: functional; design: scale not given: the % may be the effect or the level left
Procedure, shortened: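 ApoE KO mice on Western-type diet, dosed by gavage at 12.5 or 40 mg/kg/day for 7 weeks. Aortic root sections 4 µm thick immunostained with MOMA-2: primary antibody 1 h at room temperature, biotinylated secondary, HRP-streptavidin, DAB, hematoxylin counterstain. Stained area quantified and expressed relative to vehicle.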

[3] = molecular target: T2, Phosphatidylcholine:ceramide cholinephosphotransferase 2 (Homo sapiens, UniProt Q8NHU3); assay: Inhibition of SMS2 (unknown origin) over-expressed in H5 insect cell lysate using C6-NBD-Ceramide and DMPC as substrates preincubated for 30 mins followed by substrate addition and measured after 2 hrs by TLC or HPLC method; type: subcellular
T2 sequence (Q8NHU3 whole entry): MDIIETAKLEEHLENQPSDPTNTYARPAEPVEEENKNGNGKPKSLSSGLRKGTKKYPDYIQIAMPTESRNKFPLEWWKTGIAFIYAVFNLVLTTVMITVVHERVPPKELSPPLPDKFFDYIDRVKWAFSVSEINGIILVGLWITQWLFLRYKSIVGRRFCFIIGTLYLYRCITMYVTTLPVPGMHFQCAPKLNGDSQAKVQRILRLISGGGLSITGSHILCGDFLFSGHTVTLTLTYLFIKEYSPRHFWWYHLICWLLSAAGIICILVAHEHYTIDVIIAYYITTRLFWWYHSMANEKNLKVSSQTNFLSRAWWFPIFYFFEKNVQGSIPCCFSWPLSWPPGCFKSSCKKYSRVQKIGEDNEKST

[4] = Cmax in C57BL/6J mouse at 50 mg/kg/day, ig by HPLC-MS/MS analysis; type: ADME, organism-based; design: dose 50 mg/kg/day, route intragastric; conditions: in vivo, po
Procedure, shortened: (§1)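 Male C57BL/6J mice, six to eight weeks old, about 20 g, fasted 12 h with free water. Given a single intragastric dose of 25, 50 or 100 mg/kg in 10% DMSO/30% PEG-100/0.9% NaCl. Blood taken retro-orbitally at 5 min to 8 h. Plasma protein-precipitated with methanol plus internal standard, then HPLC-MS/MS on a C18 column. Noncompartmental analysis, n = 6.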

[5] = AUC (0 to 8 hrs) in C57BL/6J mouse at 25 mg/kg/day, ig by HPLC-MS/MS analysis; type: ADME, organism-based; design: dose 25 mg/kg/day, time < 8 hr, route intragastric; conditions: in vivo, po; procedure, shortened: as §1
[6] = test system: Mus musculus; assay: Anti-atherosclerotic activity in apoE knockout mouse fed with western-type diet assessed as reduction in lymphocyte count at 12.5 mg/kg/day, ig for 7 weeks by flow cytometric analysis relative to control; type: functional; design: scale not given: the % may be the effect or the level left
Procedure, shortened: (§2)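 ApoE KO mice started at 8 weeks old on Western-type diet for 6 weeks. Then dosed by gavage daily with vehicle, 12.5 or 40 mg/kg for 7 weeks with the diet continued, 10 mice per group. Blood single-cell suspensions stained with antibodies in PBS and analysed by flow cytometry. Mean ± SD, n = 5.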

[7] = test system: Mus musculus; assay: Anti-atherosclerotic activity in apoE knockout mouse fed with western-type diet assessed as reduction in CD11b+/CD11c+ dendritic cells at 40 mg/kg/day, ig for 7 weeks by flow cytometric analysis relative to control; type: functional; design: scale not given: the % may be the effect or the level left; procedure, shortened: as §2
[8] = AUC (0 to infinity) in C57BL/6J mouse at 50 mg/kg/day, ig by HPLC-MS/MS analysis; type: ADME, organism-based; design: dose 50 mg/kg/day, time infinity, route intragastric; conditions: in vivo, po; procedure, shortened: as §1
[9] = Tmax in C57BL/6J mouse at 25 mg/kg/day, ig by HPLC-MS/MS analysis; type: ADME, organism-based; conditions: in vivo, po
Procedure, shortened: (§3)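 Male C57BL/6J mice (6–8 weeks, ~20 g), fasted 12 h, given a single intragastric dose of 25, 50 or 100 mg/kg in 10% DMSO/30% PEG/0.9% NaCl. Retro-orbital blood at 5 min to 8 h; plasma protein-precipitated with methanol plus internal standard, assayed by LC-MS/MS; noncompartmental analysis. Mean ± SD, n = 6.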

[10] = test system: Mus musculus; assay: Anti-atherosclerotic activity in apoE knockout mouse fed with western-type diet assessed as reduction in lymphocyte count at 40 mg/kg/day, ig for 7 weeks by flow cytometric analysis relative to control; type: functional; design: scale not given: the % may be the effect or the level left; procedure, shortened: as §2
[11] = Tmax in C57BL/6J mouse at 50 mg/kg/day, ig by HPLC-MS/MS analysis; type: ADME, organism-based; conditions: in vivo, po; procedure, shortened: as §3
[12] = MRT (0 to infinity) in C57BL/6J mouse at 100 mg/kg/day, ig by HPLC-MS/MS analysis; type: ADME, organism-based; conditions: in vivo, po; procedure, shortened: as §3
[13] = test system: Mus musculus; assay: Anti-atherosclerotic activity in apoE knockout mouse fed with western-type diet assessed as reduction in CD4+/CD8+ cell ratio at 40 mg/kg/day, ig for 7 weeks by flow cytometric analysis relative to control; type: functional; design: scale not given: the % may be the effect or the level left; procedure, shortened: as §2
[14] = test system: Mus musculus; assay: Effect on plasma ALT levels in C57BL/6J mouse at 100 mg/kg/day, ig qd for 7 days measured on day 7; type: ADME, organism-based; conditions: in vivo, po, 168 h
Procedure, shortened: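 C57BL/6J mice dosed by gavage at 100 mg/kg once daily for 7 days. Plasma SM sampled on days 0, 3 and 7. Plasma ALT and AST measured on day 7 by automated analyzer. Compared with vehicle, n = 10.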

[15] = MRT (0 to infinity) in C57BL/6J mouse at 25 mg/kg/day, ig by HPLC-MS/MS analysis; type: ADME, organism-based; conditions: in vivo, po; procedure, shortened: as §3
[16] = Apparent volume of distribution during terminal phase in C57BL/6J mouse at 25 mg/kg/day, ig by HPLC-MS/MS analysis; type: ADME, organism-based; conditions: in vivo, po, read-out: Vz/F; procedure, shortened: as §1
[17] = Dose normalized AUC (0 to 8 hrs) in C57BL/6J mouse at 50 mg/kg/day, ig by HPLC-MS/MS analysis; type: ADME, organism-based; conditions: in vivo, po; procedure, shortened: as §1
[18] = MRT (0 to 8 hrs) in C57BL/6J mouse at 100 mg/kg/day, ig by HPLC-MS/MS analysis; type: ADME, organism-based; conditions: in vivo, po; procedure, shortened: as §3
[19] = AUC (0 to infinity) in C57BL/6J mouse at 100 mg/kg/day, ig by HPLC-MS/MS analysis; type: ADME, organism-based; design: dose 100 mg/kg/day, route intragastric, time infinity; conditions: in vivo, po; procedure, shortened: as §1
[20] = Dose normalized AUC (0 to 8 hrs) in C57BL/6J mouse at 100 mg/kg/day, ig by HPLC-MS/MS analysis; type: ADME, organism-based; conditions: in vivo, po; procedure, shortened: as §1

## CCc1ccccc1COc1ccccc1C(=O)Nc1cccnc1
[1]
  inhibition: Dose-dependent effect
[2]
  Activity: 28%
[3]
  IC50: 880 nM
[4]
  Cmax: 6120 ng/mL
[5]
  AUC at 8 h: 1990 ng·h/mL
[6]
  Activity: 21%
[7]
  Activity: 57%
[8]
  AUC(0-inf): 6790 ng·h/mL
[9]
  Tmax: 6.6 min
[10]
  Activity: 24%
[11]
  Tmax: 4.8 min
[12]
  MRT inf: 2.57 h
[13]
  Activity: 37%
[14]
  Activity: Non-Toxic
[15]
  MRT inf: 3.64 h
[16]
  Vd/F: 51.4 L
[17]
  AUC/dose: 0.12 µg·h/mL
[18]
  MRT: 1.66 h
[19]
  AUC(0-inf): 14500 ng·h/mL
[20]
  AUC/dose: 0.13 µg·h/mL
